Experimental data taken from ChEMBL document CHEMBL1811760, “Structure-activity relationships of C-17-substituted estratriene-3-O-sulfamates as anticancer agents” (J Med Chem, 2011).
Active and inactive are the calls of the source. The rule behind the calls is not given here.

How the values were obtained:
MCF7 = assay: Antiproliferative activity against estrogen-positive human MCF7 cells; format: functional
DU-145 = assay: Antiproliferative activity against human DU145 cells after 96 hrs by WST1 assay; format: functional; details: DU-145, 96 h
Outline: (§1)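 Cells were grown in RPMI-1640 with 10% FBS at 37 °C in 5% CO2, then seeded at 5000 cells/well. They were exposed to compound at 10^-9–10^-4 M or vehicle for 96 h. Live cells were read by WST-1 and expressed as percent of mean control, from which GI50 was calculated. Runs were done in triplicate.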

MDA-MB-231 = assay: Antiproliferative activity against estrogen-negative human MDA-MB-231 cells after 96 hrs by WST1 assay; format: functional; details: MDA-MB-231, 96 h; outline: as §1
SF-539 = assay: Growth inhibition of human SF539 cells; format: functional
HCT-116 = assay: Growth inhibition of human HCT116 cells; format: functional
UACC-62 = assay: Growth inhibition of human UACC62 cells; format: functional
[1] = Growth inhibition of human NCI60 cells; format: functional
SN12C = assay: Growth inhibition of human SN12C cells; format: functional
OVCAR-3 = assay: Growth inhibition of human OVCAR3 cells; format: functional
HOP-62 = assay: Growth inhibition of human HOP62 cells; format: functional
[2] = Toxicity in ip dosed athymic nude mouse administered as single dose; format: organism-based; details: in vivo
Outline: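 Preliminary toxicology run at the NCI in female athymic nude mice. Each mouse received a single ip dose, at doses up to 400 mg/kg. The compound was formulated in 10% DMSO in saline/Tween 80.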

Mus musculus [3] = assay: Antiangiogenic activity in Matrigel plug implanted C57BL/6J mouse assessed as inhibition of bFGF-induced angiogenesis at 20 mg/kg, po administered 24 hrs after implantation for 4 days measured by FITC-conjugated dextran staining based fluorimetry; format: functional, organism-based; design: dose 20 mg/kg
Outline: (§2)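 Female C57BL/6J mice (6–8 weeks) were injected subcutaneously in the flanks with 0.5 mL ice-cold Matrigel plus 500 ng bFGF. Oral dosing in vehicle (10% THF, 90% PG) ran daily for 4 days, starting 24 h after Matrigel. Groups had five mice. FITC-dextran (0.1 mL of 0.25 mg/mL) was given iv and mice killed 20 min later. Plugs were digested in Dispase 16 h at 37 °C, and supernatant fluorescence read at ex 480/em 520 nm against a FITC-dextran standard curve.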

Mus musculus [4] = assay: Antiangiogenic activity in Matrigel plug implanted C57BL/6J mouse assessed as inhibition of bFGF-induced angiogenesis at 10 mg/kg, po administered 24 hrs after implantation for 4 days measured by FITC-conjugated dextran staining based fluorimetry; format: functional, organism-based; design: dose 10 mg/kg; outline: as §2

| Structure (SMILES) | GI50 (MCF7) | GI50 (DU-145) | GI50 (MDA-MB-231) | GI50 (SF-539) | GI50 (HCT-116) | GI50 (UACC-62) | GI50 [1] | GI50 (SN12C) | GI50 (OVCAR-3) | GI50 (HOP-62) | further results |
| --- | --- | --- | --- | --- | --- | --- | --- | --- | --- | --- | --- |
| CCc1cc2c(cc1OS(N)(=O)=O)CC[C@@H]1[C@@H]2CC[C@]2(C)[C@@H](CC(C)=O)CC[C@@H]12 | 320 nM | 160 nM | 180 nM |  |  |  |  |  |  |  |  |
| CCc1cc2c(cc1O)CC[C@@H]1[C@@H]2CC[C@]2(C)[C@@H](CC(C)=O)CC[C@@H]12 | 5790 nM | 18900 nM |  |  |  |  |  |  |  |  |  |
| CCc1cc2c(cc1O)CC[C@@H]1[C@@H]2CC[C@]2(C)/C(=C/CO)CC[C@@H]12 | 770 nM |  |  |  |  |  |  |  |  |  |  |
| CCc1cc2c(cc1OS(N)(=O)=O)CC[C@@H]1[C@@H]2CC[C@]2(C)[C@@H](CC(F)F)CC[C@@H]12 |  | 1810 nM |  | 1950 nM | 2820 nM | 4900 nM | 3090 nM | 5370 nM | 3470 nM | 3890 nM |  |
| CCc1cc2c(cc1O)CC[C@@H]1[C@@H]2CC[C@]2(C)[C@@H](COC)CC[C@@H]12 |  | 25300 nM | 9200 nM |  |  |  |  |  |  |  |  |
| CCc1cc2c(cc1OS(N)(=O)=O)CC[C@@H]1[C@@H]2CC[C@]2(C)[C@@H](CO)CC[C@@H]12 |  | 100 nM | 110 nM | < 10 nM | < 10 nM | < 10 nM | 18 nM | < 10 nM | < 10 nM | < 10 nM | MTD [2]: 400 mg/kg |
| CCOC(=O)/C=C1\CC[C@H]2[C@@H]3CCc4cc(OS(N)(=O)=O)c(CC)cc4[C@H]3CC[C@]12C | 1850 nM |  |  |  |  |  |  |  |  |  |  |
| CCc1cc2c(cc1O)CC[C@@H]1[C@@H]2CC[C@]2(C)[C@@H](CC#N)CC[C@@H]12 | > 100000 nM |  |  |  |  |  |  |  |  |  |  |
| CCc1cc2c(cc1O)CC[C@@H]1[C@@H]2CC[C@]2(C)[C@@H](CCF)CC[C@@H]12 |  | 3400 nM |  |  |  |  |  |  |  |  |  |
| COc1cc2c(cc1OS(N)(=O)=O)CC[C@@H]1[C@@H]2CC[C@]2(C)[C@@H](C(C)=O)CC[C@@H]12 |  | 46 nM | 48 nM |  |  |  |  |  |  |  |  |
| CCc1cc2c(cc1OS(N)(=O)=O)CC[C@@H]1[C@@H]2CC[C@]2(C)[C@@H](COC)CC[C@@H]12 |  | 330 nM | 530 nM | < 10 nM | 22 nM |  | 42 nM | 72 nM | < 10 nM | 45 nM |  |
| CCOC(=O)C[C@H]1CC[C@H]2[C@@H]3CCc4cc(O)c(CC)cc4[C@H]3CC[C@]12C | 26400 nM |  |  |  |  |  |  |  |  |  |  |
| CCc1cc2c(cc1O)CC[C@@H]1[C@@H]2CC[C@]2(C)/C(=C\CO)CC[C@@H]12 | 670 nM |  |  |  |  |  |  |  |  |  |  |
| COc1cc2c(cc1OS(N)(=O)=O)CC[C@@H]1[C@@H]2CC[C@]2(C)[C@@H](CC(C)O)CC[C@@H]12 (some centres undefined) |  | 140 nM | 140 nM | 23 nM | 25 nM | < 10 nM | 28 nM | 52 nM | < 10 nM | 48 nM |  |
| CCc1cc2c(cc1OS(N)(=O)=O)CC[C@@H]1[C@@H]2CC[C@]2(C)[C@@H](OS(N)(=O)=O)CC[C@@H]12 |  |  |  | < 10 nM |  | < 10 nM | 18 nM | 28 nM | < 10 nM | < 10 nM |  |
| CCOC(=O)/C=C1\CC[C@H]2[C@@H]3CCc4cc(O)c(CC)cc4[C@H]3CC[C@]12C | 30600 nM |  |  |  |  |  |  |  |  |  |  |
| CCOC(=O)/C=C1/CC[C@H]2[C@@H]3CCc4cc(O)c(CC)cc4[C@H]3CC[C@]12C | 31100 nM |  |  |  |  |  |  |  |  |  |  |
| CCc1cc2c(cc1OS(N)(=O)=O)CC[C@@H]1[C@@H]2CC[C@]2(C)[C@@H](CCF)CC[C@@H]12 |  | 780 nM |  | 5250 nM | 3390 nM | 3890 nM | 6310 nM | 7590 nM | 22900 nM | 3720 nM |  |

| Structure (SMILES) | GI50 (MCF7) | GI50 (DU-145) | GI50 (MDA-MB-231) | GI50 (SF-539) | GI50 (HCT-116) | GI50 (UACC-62) | GI50 [1] | GI50 (SN12C) | GI50 (OVCAR-3) | GI50 (HOP-62) | further results |
| --- | --- | --- | --- | --- | --- | --- | --- | --- | --- | --- | --- |
| CCc1cc2c(cc1O)CC[C@@H]1[C@@H]2CC[C@]2(C)[C@@H](CCOC)CC[C@@H]12 | 24800 nM |  |  |  |  |  |  |  |  |  |  |
| CCc1cc2c(cc1OS(N)(=O)=O)CC[C@@H]1[C@@H]2CC[C@]2(C)[C@@H](CCO)CC[C@@H]12 | < 500 nM |  |  | 350 nM | 270 nM | 2890 nM | 1730 nM | 2450 nM | 11500 nM | 250 nM |  |
| COc1cc2c(cc1O)CC[C@@H]1[C@@H]2CC[C@]2(C)[C@@H](C(C)=O)CC[C@@H]12 |  | 300 nM | 390 nM |  |  |  |  |  |  |  |  |
| CCc1cc2c(cc1O)CC[C@@H]1[C@@H]2CC[C@]2(C)[C@@H](C(C)=O)CC[C@@H]12 |  | 2000 nM |  |  |  |  |  |  |  |  |  |
| CCc1cc2c(cc1OS(N)(=O)=O)CC[C@@H]1[C@@H]2CC[C@]2(C)[C@@H](COS(N)(=O)=O)CC[C@@H]12 |  | 290 nM | 430 nM | 56 nM | 38 nM | 22 nM | 85 nM | 309 nM | 19 nM | 61 nM |  |
| COc1cc2c(cc1O)CC[C@@H]1[C@@H]2CC[C@]2(C)[C@@H](CC(C)=O)CC[C@@H]12 |  | 2400 nM |  |  |  |  |  |  |  |  |  |
| COc1cc2c(cc1OS(N)(=O)=O)CC[C@@H]1[C@@H]2CC[C@]2(C)[C@@H](CC(C)=O)CC[C@@H]12 | < 5 nM | 89 nM | 68 nM | < 10 nM | < 10 nM | < 10 nM | 21 nM | < 10 nM | < 10 nM | < 10 nM | Activity (Mus musculus [3]): Active; Activity (Mus musculus [4]): Active |
| CCOC(=O)C[C@H]1CC[C@H]2[C@@H]3CCc4cc(OS(N)(=O)=O)c(CC)cc4[C@H]3CC[C@]12C | 4190 nM |  |  | 220 nM | 350 nM | 450 nM | 520 nM | 630 nM | 220 nM | 590 nM |  |
| CCc1cc2c(cc1O)CC[C@@H]1[C@@H]2CC[C@]2(C)[C@@H](CCO)CC[C@@H]12 | 2520 nM |  |  |  |  |  |  |  |  |  |  |
| CCc1cc2c(cc1OS(N)(=O)=O)CC[C@@H]1[C@@H]2CC[C@]2(C)[C@@H](CCOC)CC[C@@H]12 |  | 3400 nM |  | 5010 nM | 2700 nM | 2340 nM | 4570 nM | 4680 nM | 4070 nM | 4900 nM |  |
| CCc1cc2c(cc1OS(N)(=O)=O)CC[C@@H]1[C@@H]2CC[C@]2(C)/C(=C/CO)CC[C@@H]12 | 10000 nM |  |  | 220 nM | 270 nM | 470 nM | 490 nM | 580 nM | 230 nM | 420 nM |  |
| CCc1cc2c(cc1O)CC[C@@H]1[C@@H]2CC[C@]2(C)/C(=C/COC)CC[C@@H]12 | > 10000 nM |  |  |  |  |  |  |  |  |  |  |
| CCc1cc2c(cc1O)CC[C@@H]1[C@@H]2CC[C@]2(C)[C@@H](CC(F)F)CC[C@@H]12 |  | 60000 nM |  |  |  |  |  |  |  |  |  |
| COc1cc2c(cc1OS(N)(=O)=O)CC[C@@H]1[C@@H]2CC[C@]2(C)[C@@H](C/C(C)=N\O)CC[C@@H]12 |  | 2090 nM | 2350 nM |  |  |  |  |  |  |  |  |
| CCc1cc2c(cc1OS(N)(=O)=O)CC[C@@H]1[C@@H]2CC[C@]2(C)[C@@H](C(C)=O)CC[C@@H]12 | 26 nM | 62 nM | 19 nM | < 10 nM | < 10 nM | < 10 nM | 15 nM | < 10 nM | < 10 nM | < 10 nM | Activity (Mus musculus [3]): Active; Activity (Mus musculus [4]): Active |
| CCc1cc2c(cc1O)CC[C@@H]1[C@@H]2CC[C@]2(C)[C@@H](CO)CC[C@@H]12 |  | 10100 nM | 6300 nM |  |  |  |  |  |  |  |  |
| CCc1cc2c(cc1OS(N)(=O)=O)CC[C@@H]1[C@@H]2CC[C@]2(C)[C@@H](CCOS(N)(=O)=O)CC[C@@H]12 | 5640 nM |  |  |  |  |  |  |  |  |  |  |
